One assay is filed under the species Mus musculus. The assay can be described thus: Selectivity ratio of IC50 for mouse Flag-tagged delta-opioid receptor to IC50 for mouse Flag-tagged mu-opioid receptor.
In assay [1] the target is Mu-type opioid receptor (Cavia porcellus, UniProt P97266). The experiment in a line: Agonist activity at mu-opioid receptor in guinea pig ileum assessed as inhibition of electrically induced contractions. Format: functional.
The target of assay [2] is Mu-type opioid receptor (Mus musculus, UniProt P42866). The assay can be described thus: Displacement of [125I]-DAMGO from mouse Flag-tagged mu-opioid receptor expressed in HEK293 cell membranes after 60 mins by gamma counting.
Chain of Mu-type opioid receptor (Mus musculus, UniProt P42866) (P42866 whole entry): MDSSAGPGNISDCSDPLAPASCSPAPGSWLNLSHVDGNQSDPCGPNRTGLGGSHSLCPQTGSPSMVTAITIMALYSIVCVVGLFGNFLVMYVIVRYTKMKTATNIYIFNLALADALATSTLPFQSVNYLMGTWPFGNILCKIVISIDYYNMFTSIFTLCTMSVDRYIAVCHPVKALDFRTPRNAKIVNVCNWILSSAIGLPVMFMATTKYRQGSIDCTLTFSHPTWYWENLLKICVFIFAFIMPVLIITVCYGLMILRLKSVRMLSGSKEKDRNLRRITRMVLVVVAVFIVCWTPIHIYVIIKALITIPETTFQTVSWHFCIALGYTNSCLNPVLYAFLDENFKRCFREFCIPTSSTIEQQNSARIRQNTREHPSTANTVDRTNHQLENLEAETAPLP
Assay [3] deals with T1, Delta-type opioid receptor (Mus musculus, UniProt P32300). The experiment in a line: Displacement of [125I]-Deltorphin 2 from mouse Flag-tagged delta-opioid receptor expressed in HEK293 cell membranes after 60 mins by gamma counting. Background: Displacement assays read how much labelled ligand stays bound in the presence of the test substance.
T1 sequence (P32300 whole entry): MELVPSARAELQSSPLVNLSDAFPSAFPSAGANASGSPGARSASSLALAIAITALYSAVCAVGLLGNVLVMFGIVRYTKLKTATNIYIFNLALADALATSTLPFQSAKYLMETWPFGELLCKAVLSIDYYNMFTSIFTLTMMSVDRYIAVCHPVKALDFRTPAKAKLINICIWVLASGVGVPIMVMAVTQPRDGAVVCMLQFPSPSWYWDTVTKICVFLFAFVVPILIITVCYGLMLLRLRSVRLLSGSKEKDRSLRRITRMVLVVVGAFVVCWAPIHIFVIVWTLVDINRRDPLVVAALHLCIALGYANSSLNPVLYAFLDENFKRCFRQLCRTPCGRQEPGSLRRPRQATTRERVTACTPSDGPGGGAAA
In assay [4] the target is T1, Delta-type opioid receptor. The experiment in a line: Agonist activity at delta-opioid receptor in mouse vasa deferens assessed as inhibition of electrically induced contractions. Format: functional.
Assay [5] concerns the target Delta-type opioid receptor (Rattus norvegicus, UniProt P33533). The experiment in a line: Agonist activity at rat delta-opioid receptor expressed in HEK293 cells co-expressing Rluc2-EPAC-GFP10 biosenser assessed as inhibition of forskolin-induced cAMP level after 10 mins by fluorescence based assay. Format: functional, cell-based. (cAMP levels reflect the balance of adenylyl cyclase and phosphodiesterase activity.)

The species named for assay [6] is Rattus norvegicus. The experiment in a line: Potency index, ratio of antinociceptive activity of DAMGO to antinociceptive activity of compound in Sprague-Dawley rat model of thermal-induced nociception by tail flick assay. Format: functional.
Assay [7] is filed under the species Rattus norvegicus. The assay can be described thus: Antinociceptive activity in Sprague-Dawley rat model of thermal-induced nociception assessed as increase in latency to tail withdrawal at 1 nmol, it measured at every 10 mins for 1 hr by tail flick assay. Format: functional, organism-based. The essentials:
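Compound given intrathecally to rats; tail-flick test measured withdrawal response to a thermal stimulus.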
For orientation: In hot-plate and tail-flick tests a longer latency is read as antinociception.

The target of assay [8] is Mu-type opioid receptor (Rattus norvegicus, UniProt P33535). The experiment in a line: Agonist activity at rat mu-opioid receptor expressed in HEK293 cells co-expressing Rluc2-EPAC-GFP10 biosenser assessed as inhibition of forskolin-induced cAMP level after 10 mins by fluorescence based assay. Format: functional, cell-based.
Chain of Mu-type opioid receptor (Rattus norvegicus, UniProt P33535) (P33535 whole entry): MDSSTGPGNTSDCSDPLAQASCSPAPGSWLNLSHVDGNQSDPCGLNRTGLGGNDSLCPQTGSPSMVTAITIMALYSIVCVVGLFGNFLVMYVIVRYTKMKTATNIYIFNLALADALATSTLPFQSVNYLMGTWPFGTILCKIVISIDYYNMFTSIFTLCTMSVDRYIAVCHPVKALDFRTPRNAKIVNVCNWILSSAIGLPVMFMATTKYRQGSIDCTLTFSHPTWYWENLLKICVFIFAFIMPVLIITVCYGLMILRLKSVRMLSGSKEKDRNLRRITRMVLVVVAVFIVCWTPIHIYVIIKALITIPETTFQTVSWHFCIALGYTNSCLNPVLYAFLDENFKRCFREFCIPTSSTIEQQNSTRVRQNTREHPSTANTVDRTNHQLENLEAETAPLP
Assay [9] concerns the target Mu-type opioid receptor (Cavia porcellus) (UniProt P97266). The experiment in a line: Antagonist activity at mu-opioid receptor in guinea pig ileum assessed as effect on electrically induced contractions. Format: functional.
In assay [10] the target is Delta-type opioid receptor (Mus musculus) (UniProt P32300). The assay can be described thus: Partial agonist activity at delta-opioid receptor in mouse vasa deferens assessed as inhibition of electrically induced contractions. Format: functional.
Chain of Delta-type opioid receptor (Mus musculus) (P32300 whole entry): as the sequence (P32300 whole entry) above
In assay [11] the target is Delta-type opioid receptor (Rattus norvegicus) (UniProt P33533). The assay can be described thus: Partial agonist activity at rat delta-opioid receptor expressed in HEK293 cells co-expressing Rluc2-EPAC-GFP10 biosenser assessed as inhibition of forskolin-induced cAMP level after 10 mins by fluorescence based assay. Format: functional, cell-based.
Chain of Delta-type opioid receptor (Rattus norvegicus) (P33533 whole entry): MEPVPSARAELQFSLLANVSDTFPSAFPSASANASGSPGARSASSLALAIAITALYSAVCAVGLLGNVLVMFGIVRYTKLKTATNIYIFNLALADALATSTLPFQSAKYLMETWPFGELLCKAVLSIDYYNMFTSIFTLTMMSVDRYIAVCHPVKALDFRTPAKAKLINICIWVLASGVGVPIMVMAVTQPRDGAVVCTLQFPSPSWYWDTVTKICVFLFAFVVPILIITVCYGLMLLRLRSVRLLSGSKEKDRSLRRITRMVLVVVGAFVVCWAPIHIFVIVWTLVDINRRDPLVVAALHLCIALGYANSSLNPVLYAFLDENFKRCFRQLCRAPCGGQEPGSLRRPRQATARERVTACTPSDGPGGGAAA
In assay [12] the target is Mu-type opioid receptor (Rattus norvegicus) (UniProt P33535). The experiment in a line: Potency index, ratio of DAMGO EC50 to compound EC50 for rat mu-opioid receptor expressed in HEK293 cells co-expressing Rluc2-EPAC-GFP10 biosenser by cAMP accumulation assay. Format: functional, cell-based.
Chain of Mu-type opioid receptor (Rattus norvegicus) (P33535 whole entry): as the sequence (P33535 whole entry) above
For assay [13], the target named is Mu-type opioid receptor (Cavia porcellus) (UniProt P97266). The assay can be described thus: Potency index, ratio of DAMGO IC50 to compound IC50 for mu-opioid receptor in guinea pig ileum.
Chain of Mu-type opioid receptor (Cavia porcellus) (P97266 whole entry): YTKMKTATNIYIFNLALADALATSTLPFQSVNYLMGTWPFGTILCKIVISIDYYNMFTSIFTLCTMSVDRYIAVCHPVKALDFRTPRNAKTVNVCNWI

pEC50, pIC50: −log10 of the molar value. Calls of active or inactive are those of the source. No cut-off for these calls is given here. Non-standard residues stand in square brackets, D forms with d. Residues, ends and D or L forms follow the SMILES beside them. Phe(3-Ph) = N[C@@H](Cc1cccc(-c2ccccc2)c1)C(=O)O; Phe(2-Ph) = N[C@@H](Cc1ccccc1-c1ccccc1)C(=O)O; Bip = N[C@@H](Cc1ccc(-c2ccccc2)cc1)C(=O)O; Dmt = Cc1cc(O)cc(C)c1C[C@H](N)C(=O)O

The pIC50 is −log10 of the IC50, conventionally taken in molar units. In general, pEC50 refers to the negative decadic logarithm of the EC50, by convention in mol/L. A word on the IC20: it is the concentration at which the effect reaches the 20% level. What is called Emax is the size of the effect at its maximum, as opposed to the concentration needed.

Chain of Delta-type opioid receptor (Rattus norvegicus, UniProt P33533) (P33533 whole entry): as the sequence (P33533 whole entry) above
Chain of Mu-type opioid receptor (Cavia porcellus, UniProt P97266) (P97266 whole entry): as the sequence (P97266 whole entry) above

With `Cc1cc(O)cc(C)c1C[C@H](N)C(=O)N[C@H](CCCNC(=N)N)C(=O)N[C@@H](Cc1ccccc1-c1ccccc1)C(=O)NCC(N)=O`, the Ratio IC50 in the assay listed under Mus musculus is 38. The negative logarithm of the IC50 (pIC50) was 8.46 on Mu-type opioid receptor [1], 9.27 at Mu-type opioid receptor [2], 7.69 in assay [3] and 8.16 in assay [4].
As for `Cc1cc(O)cc(C)c1C[C@H](N)C(=O)N[C@H](C)C(=O)N[C@@H](Cc1ccccc1-c1ccccc1)C(=O)NCC(N)=O` (H-[Dmt][dA][Phe(2-Ph)]G-NH2), the pEC50 was 8.31 in assay [5] and 9.92 on Mu-type opioid receptor [8]. Further, the Ratio IC50 in the assay listed under Mus musculus came to 57. For the same compound, the pIC50 is 8.80 on Mu-type opioid receptor [1], 9.46 on Mu-type opioid receptor [2], 7.70 in [3] and 8.59 in assay [4]. The Ratio in the assay listed under Rattus norvegicus [6] is 10. Also, the result in the assay listed under Rattus norvegicus [7] was Active.
Take `C[C@@H](NC(=O)[C@@H](N)Cc1ccc(O)cc1)C(=O)NCC(=O)N(C)[C@@H](Cc1ccccc1)C(=O)NCCO` [DAMGO]: on Mu-type opioid receptor [1], the pIC50 is 7.55.
In the case of `Cc1cc(O)cc(C)c1C[C@H](N)C(=O)N[C@H](CCCNC(=N)N)C(=O)N[C@@H](Cc1ccc(-c2ccccc2)cc1)C(=O)NCC(N)=O` (H-[Dmt][dR][Bip]G-NH2), the Ke in assay [9] was determined as 114 nM. For the same compound, the Ratio IC50 in the assay listed under Mus musculus was found to be 6. Moreover, the pIC50 at Mu-type opioid receptor [2] is 8.15; in assay [3], 7.37. For the same compound, the IC20 in [10] worked out at 3090 nM.
Turning to `Cc1cc(O)cc(C)c1C[C@H](N)C(=O)N[C@H](CCCNC(=N)N)C(=O)N[C@@H](Cc1ccccc1-c1ccsc1)C(=O)NCC(N)=O`, the pEC50 in assay [5] was 7.31; at Mu-type opioid receptor [8] it was 10.40. Also, the Ratio IC50 in the assay filed under Mus musculus was 431. The negative-log IC50 (pIC50) on Mu-type opioid receptor [1] was 8.81; on Mu-type opioid receptor [2], 8.84; in assay [3], 6.20; in assay [4], 8.56.
In the case of `Cc1cc(O)cc(C)c1C[C@H](N)C(=O)N[C@H](C)C(=O)N[C@@H](Cc1ccccc1-c1ccsc1)C(=O)NCC(N)=O`, the figures for the pEC50 (in assay [5]; at Mu-type opioid receptor [8]) were 7.25 and 7.46, respectively. Further, in the assay filed under Mus musculus, the Ratio IC50 is 4. For the same compound, the pIC50 on Mu-type opioid receptor [1] was 8.90; on Mu-type opioid receptor [2], 6.62; in assay [3], 6.16; in assay [4] it was 8.67. Further, the Emax in assay [11] was 70%.
Turning to `C=Cc1ccccc1C[C@H](NC(=O)[C@@H](C)NC(=O)[C@@H](N)Cc1c(C)cc(O)cc1C)C(=O)NCC(N)=O`, the pEC50 was 8.24 in assay [5] and 11.22 at Mu-type opioid receptor [8]. Besides, in the assay listed under Mus musculus, the Ratio IC50 came out at 32. Further, the pIC50 was 8.93 at Mu-type opioid receptor [1], 9.60 on Mu-type opioid receptor [2], 8.10 in assay [3] and 8.55 in [4].
As to `CC(C)=Cc1ccccc1C[C@H](NC(=O)[C@@H](CCCNC(=N)N)NC(=O)[C@@H](N)Cc1c(C)cc(O)cc1C)C(=O)NCC(N)=O`, the figures for the pEC50 (in assay [5]; at Mu-type opioid receptor [8]) were 7.71 and 10.00, respectively. Also, in the assay listed under Mus musculus, the Ratio IC50 came to 1030. The pIC50 at Mu-type opioid receptor [1] is 9.15; on Mu-type opioid receptor [2], 9.24; in [3] it was 6.23; in assay [4] it was 9.20. For the same compound, the Ratio in the assay filed under Rattus norvegicus [6] is reported as 10. Moreover, the result in the assay filed under Rattus norvegicus [7] was Active.
As to `C=Cc1ccccc1C[C@H](NC(=O)[C@@H](CCCNC(=N)N)NC(=O)[C@@H](N)Cc1c(C)cc(O)cc1C)C(=O)NCC(N)=O`, the pEC50 in assay [5] is 8.15; at Mu-type opioid receptor [8], 10.92. For the same compound, the Ratio EC50 in [12] is 20. The Ratio IC50 in the assay listed under Mus musculus stood at 38; in [13] it was 70. The pIC50 was 9.41 at Mu-type opioid receptor [1], 9.33 on Mu-type opioid receptor [2], 7.74 in assay [3] and 9.39 in [4].
Consider `C=Cc1cccc(C[C@H](NC(=O)[C@@H](CCCNC(=N)N)NC(=O)[C@@H](N)Cc2c(C)cc(O)cc2C)C(=O)NCC(N)=O)c1`, for which the Ratio IC50 in the assay listed under Mus musculus came out at 359. For the same compound, the pIC50 was 8.84 at Mu-type opioid receptor [1], 9.34 at Mu-type opioid receptor [2], 6.78 in [3] and 8.01 in assay [4].
For `C=Cc1ccc(C[C@H](NC(=O)[C@@H](CCCNC(=N)N)NC(=O)[C@@H](N)Cc2c(C)cc(O)cc2C)C(=O)NCC(N)=O)cc1` the same measures were 777, 7.62, 8.74, 5.85 and 6.37.
Take `CC(C)[C@H](NC(=O)[C@H](CCC(=O)O)NC(=O)[C@H](Cc1ccccc1)NC(=O)[C@@H](C)NC(=O)[C@@H](N)Cc1ccc(O)cc1)C(=O)N[C@H](C(=O)NCC(=O)O)C(C)C` [DELTORPHIN]: in assay [5], the pEC50 was 10.00. Further, the results for the pIC50 on Mu-type opioid receptor [1] and on Mu-type opioid receptor [2] were 6.07 and 6.20, respectively.
Take `Cc1cc(O)cc(C)c1C[C@H](N)C(=O)N[C@H](CCCNC(=N)N)C(=O)N[C@@H](Cc1cccc(-c2ccccc2)c1)C(=O)NCC(N)=O` (H-[Dmt][dR][Phe(3-Ph)]G-NH2): the Ratio IC50 in the assay filed under Mus musculus came out at 316. For the same compound, the values for the pIC50 (on Mu-type opioid receptor [1]; on Mu-type opioid receptor [2]; in [3]) were 7.21, 9.07 and 6.57, respectively. Besides, in assay [10], the IC40 worked out at 117 nM.
Turning to `Cc1cc(O)cc(C)c1C[C@H](N)C(=O)N[C@H](CCCNC(=N)N)C(=O)N[C@@H](Cc1cccc(-c2ccsc2)c1)C(=O)NCC(N)=O`, the Ratio IC50 in the assay listed under Mus musculus stood at 583. In addition, the pIC50 at Mu-type opioid receptor [1] is 7.52; at Mu-type opioid receptor [2], 8.99; in [3], 6.22. Besides, the IC35 in [10] came to 52.8 nM.
Turning to `Cc1cc(O)cc(C)c1C[C@H](N)C(=O)N[C@H](CCCNC(=N)N)C(=O)N[C@@H](Cc1ccc(-c2ccsc2)cc1)C(=O)NCC(N)=O`, in [9], the Ke came out at 138 nM. For the same compound, the Ratio IC50 in the assay filed under Mus musculus stood at 61. In addition, the pIC50 was 8.30 at Mu-type opioid receptor [2] and 6.51 in assay [3]. In assay [10], the IC20 is 3960 nM.

The values are drawn from ChEMBL document CHEMBL4118228, “Chemical space screening around Phe3 in opioid peptides: Modulating µ versus δ agonism by Suzuki-Miyaura cross-couplings” (Bioorg Med Chem Lett, 2018).
